Assay outcomes deposited in PubChem by Johns Hopkins Ion Channel Center.
KCNQ1 block: blocks the human KCNQ1 potassium channel. CHO-K1 KCNQ1, FluxOR thallium flux fluorescence; hits give high values. B-score at 10 µM. 1.3% of 310,000 active;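 active means compounds whose thallium flux B-score, printed positive for inhibition, exceeds three library SD while starting fluorescence stays within three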;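 further: channel opened by potassium depolarization with thallium stimulus after 20 min compound exposure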
KCNK9 inh: human KCNK9 channel inhibition; Q9NPC2; HEK293 KCNK9, FluxOR thallium flux fluorescence; hits give low values; B-score at 10 µM; 1.2% of 310,000 active;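 active means ratio B-score over 3 SD below the library mean, with starting fluorescence within 5 SD of its mean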;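 further: negative B-score means less thallium flux so channel inhibition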
KCNK3 inh: human KCNK3 channel inhibition, primary screen. CHO-KCNK3 thallium flux, FluxOR fluorescence; hits give low values. B-score at 10 µM. 0.84% of 340,000 active. AID 602410;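 active means B-score under library mean minus 4 SD, starting fluorescence ratio at most library mean plus 5 SD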;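 further: more negative B-score means stronger inhibition of thallium flux through KCNK3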
hERG protect: shields human hERG channel from block by proarrhythmic agents; Q12809; CHO-hERG, FluxOR thallium flux, dofetilide IC70 present; activation (rescue from dofetilide block), less the hit threshold, % at 10 µM; 0.51% of 310,000 active; AID 1511;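 active means activation above the mean of controls blocked by dofetilide plus 5 SD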;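 further: thallium influx through hERG after potassium depolarization seen as dye fluorescence rise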
KCNQ1 act: potentiates or activates the human KCNQ1 potassium channel. P51787. CHO-K1 KCNQ1, thallium flux FluxOR fluorescence; hits give high values. B-score at 10 µM. 0.35% of 310,000 active. AID 2648;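 active means fluorescence ratio B-score, a plate-corrected score, at least three library SD, with initial intensity B-score within 5 SD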
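Doses: Single concentration per compound, DMSO matched to controls | Test system: KCNQ1-transfected CHO-K1 cells | Timing: 90 min dye loading and 20 min compound exposure, both at room temperature | Measured by: Kinetic FluxOR thallium fluorescence, 10-s 1-Hz baseline, 110-s post-stimulus read | Medium: Assay buffer with matched DMSO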
Large screens that a line does not name were inactive. Most compounds without a hit are left out; they make up all but 3.1% or so of the library.

CCOc1ccc(C(=O)NC(=S)N(Cc2ccccc2)Cc2ccccc2)cc1	hERG protect 27, KCNQ1 act 75
CCOC(=O)c1sc(=NC(=O)c2cccc(Br)c2)n(C)c1C	none
Cc1cc(=O)oc2cc(OC(C)C)ccc12	none
Cc1ccc(-n2cccc2C(=S)N=P(N(C)C)(N(C)C)N(C)C)cc1	KCNK9 inh -7.6
Cc1cc(Cl)ccc1OCC(=O)NNC(=O)C1CCCO1 (stereo unspecified)	KCNQ1 act 26
COc1ccc(Cl)cc1Nc1nc(-c2sc(NC(=O)c3ccccc3)nc2C)cs1	none (no result: KCNK3 inh)
Cc1cc(C(=O)NNC2CC(=O)N(c3ccc4ccccc4c3)C2=O)c(C)o1 (stereo unspecified)	hERG protect 5.0
O=C1CCCN1C(=O)CSc1nnnn1-c1ccccc1	none (no result: KCNQ1 block, KCNK9 inh, hERG protect, KCNQ1 act)
O=C(NC1CCCCC1)C(c1cccs1)N(Cc1cccs1)C(=O)c1cccs1 (stereo unspecified)	KCNQ1 block 8
O=C(COC(=O)C1C2CC3OC(=O)C1C3C2)Nc1ccc(Cl)cc1 (stereo unspecified)	hERG protect 12.2, KCNQ1 act 17
CC(C)C(NC(=O)c1ccccc1)C(=O)OCn1nnc2ccccc2c1=O (stereo unspecified)	none (no result: KCNQ1 block, KCNK9 inh, hERG protect, KCNQ1 act)
CCCN(CCC)C(=S)NC(=O)c1ccc(-c2ccccc2)cc1	hERG protect 19, KCNQ1 act 9
CCc1nc(SCC(=O)Nc2cc(C)ccc2OC)c2c(C)c(C)sc2n1	KCNK9 inh -7.7
COc1ccc(CC(=O)NC(c2ccccc2)c2ccc(C)cc2)c(OC)c1 (stereo unspecified)	none
CC(=O)C[C@@H](O)CC(=O)[C@@H]1OC(=O)CCCCC/C=C/Cc2ccccc21	none (no result: KCNQ1 block, KCNK9 inh, hERG protect, KCNQ1 act)
Cc1ccc(C(=O)Nc2nc3ccccc3c(=O)s2)cc1	hERG protect 23, KCNQ1 act 35
COc1cccc(C2CNC3(CCCC(C)C3)c3[nH]c4ccccc4c32)c1OC (stereo unspecified)	none
Cc1c(Cl)cccc1NC(=S)NCCc1ccc(C(F)(F)F)cc1	KCNQ1 block 7
N#Cc1ccsc1NC(=O)c1ccc(Cl)c([N+](=O)[O-])c1	KCNQ1 block 7
CCN(C(=O)c1cccc(S(=O)(=O)N2CCc3ccccc32)c1)C1CCS(=O)(=O)C1 (stereo unspecified)	none (no result: KCNQ1 block, KCNK9 inh, hERG protect, KCNQ1 act)
COc1cc(C)ccc1OCCOc1c(Cl)cc(Cl)cc1Cl	none
CC(=O)c1c(N2CCOCC2)[nH]c(-c2ccccc2)nc1=S	none
O=C(CCSc1nnc(-c2ccco2)o1)N1CCOCC1	hERG protect 5.7
Cc1ccc(NC(=O)C(=O)NNC(=O)c2ccccc2C)cc1Cl	hERG protect 46, KCNQ1 act 41
CCOC(=O)c1c(NC(=O)c2ccc(C)cc2)sc2c1CC(C)(C)OC2	KCNQ1 block 8
Cc1ccc(CN2CCN(/N=C/c3cc([N+](=O)[O-])ccc3Cl)CC2)cc1	none
CCN(c1cccc(C)c1)S(=O)(=O)c1cnc[nH]1	hERG protect 5.3
COc1ccc(Nc2c(-c3ccc(C)cc3)nc3cnccn23)cc1	none
COc1cc2c(cc1OC)C(NNC(=O)c1ccc(Br)o1)=NC(C)(C)C2	none
Cc1nnc(NC(=O)C2CCN(S(=O)(=O)c3cc([N+](=O)[O-])ccc3Cl)CC2)o1	none (no result: KCNQ1 block, KCNK9 inh, hERG protect, KCNQ1 act)
O=C1/C(=C/c2ccc(O)c([N+](=O)[O-])c2)SC(=S)N1Cc1ccccc1	KCNQ1 block 8
O=S(=O)(Nc1cccc(-n2cnnn2)c1)c1cccc(Cl)c1	KCNQ1 act 8
COCC(=O)N1CCC(Oc2ccc(C(=O)N3CCCCC3COC)cc2)CC1 (stereo unspecified)	none
COc1ccccc1/C=N/NC(=O)c1ccccc1Cl	none
C=C(C)COc1ccc(-c2ncncc2-c2ccc(Cl)cc2)c(O)c1	none
Cc1ccc(C)c(C(=O)COC(=O)c2cc([N+](=O)[O-])ccc2N2CCOCC2)c1	none
S=c1sc2c(Cl)ncnc2n1-c1ccccc1	KCNQ1 act 8
Cc1nc(N2CCN(C)CC2)c2sc(=S)n(-c3ccccc3)c2n1	none
CC(=O)O[C@@H]1[C@@H](O)[C@@H](O)[C@H](Oc2c(-c3ccc(O)cc3)oc3c(CC=C(C)C)c(O)cc(O)c3c2=O)O[C@H]1C	KCNQ1 block 6 (no result: KCNK3 inh)
CCSC1=C(C#N)C2(CCCCC2)C(C#N)=C(N)N1	none
